{"source": "paper PMC9579399", "about": "(Clinical and Translational Science, 2022)", "test_system": "healthy Chinese male subjects", "experiment": "Safety evaluation", "assay_type": "in vivo, human", "settings": "n = 49 per group", "how_it_was_run": "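AEs recorded throughout the study by investigators, including laboratory tests (hematology, biochemistry, urinalysis), vital signs, physical exams, 12-lead ECG and injection site reactions. Subjects with AEs followed until return to normal or baseline. Incidence calculated as subjects with at least one AE divided by total subjects.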"}
{"smiles": "CCCCCCCCCCCCCCCC(=O)N[C@@H](CCC(=O)NCCCC[C@H](NC(=O)[C@H](C)NC(=O)[C@H](C)NC(=O)[C@H](CCC(N)=O)NC(=O)CNC(=O)[C@H](CCC(=O)O)NC(=O)[C@H](CC(C)C)NC(=O)[C@H](Cc1ccc(O)cc1)NC(=O)[C@H](CO)NC(=O)[C@H](CO)NC(=O)[C@@H](NC(=O)[C@H](CC(=O)O)NC(=O)[C@H](CO)NC(=O)[C@@H](NC(=O)[C@H](Cc1ccccc1)NC(=O)[C@@H](NC(=O)CNC(=O)[C@H](CCC(=O)O)NC(=O)[C@H](C)NC(=O)[C@@H](N)Cc1cnc[nH]1)[C@@H](C)O)[C@@H](C)O)C(C)C)C(=O)N[C@@H](CCC(=O)O)C(=O)N[C@@H](Cc1ccccc1)C(=O)N[C@H](C(=O)N[C@@H](C)C(=O)N[C@@H](Cc1c[nH]c2ccccc12)C(=O)N[C@@H](CC(C)C)C(=O)N[C@H](C(=O)N[C@@H](CCCNC(=N)N)C(=O)NCC(=O)N[C@@H](CCCNC(=N)N)C(=O)NCC(=O)O)C(C)C)[C@@H](C)CC)C(=O)O", "note": "[Victoza, Liraglutide]", "values": [{"measurement": "incidence of AEs", "setting": "percentage of subjects with at least one AE", "result": 32.7, "unit": "%"}, {"measurement": "incidence of TRAEs", "setting": "percentage of subjects with at least one TRAE", "result": 24.5, "unit": "%"}, {"measurement": "Number of events (AEs)", "setting": "single 0.6 mg s.c.", "result": 19}, {"measurement": "Number of events (TRAEs)", "setting": "single 0.6 mg s.c.", "result": 12}]}
